ChEMBL document CHEMBL4014339, “Discovery of 1,4-Benzodiazepine-2,5-dione (BZD) Derivatives as Dual Nucleotide Binding Oligomerization Domain Containing 1/2 (NOD1/NOD2) Antagonists Sensitizing Paclitaxel (PTX) To Suppress Lewis Lung Carcinoma (LLC) Growth in Vivo” (J Med Chem, 2017)

Legend:
Assay type in all cases: cell-based
[1] = target: T1, Nucleotide-binding oligomerization domain-containing protein 1 (Homo sapiens) (UniProt Q9Y239); assay: Antagonist activity at human NOD1 expressed in HEK-Blue cells assessed as inhibition of C12-iE-DAP-stimulated cell activation at 10 uM preincubated for 3 hrs followed by C12-iE-DAP addition measured after 20 hrs by SEAP reporter gene assay
T1 sequence (whole entry): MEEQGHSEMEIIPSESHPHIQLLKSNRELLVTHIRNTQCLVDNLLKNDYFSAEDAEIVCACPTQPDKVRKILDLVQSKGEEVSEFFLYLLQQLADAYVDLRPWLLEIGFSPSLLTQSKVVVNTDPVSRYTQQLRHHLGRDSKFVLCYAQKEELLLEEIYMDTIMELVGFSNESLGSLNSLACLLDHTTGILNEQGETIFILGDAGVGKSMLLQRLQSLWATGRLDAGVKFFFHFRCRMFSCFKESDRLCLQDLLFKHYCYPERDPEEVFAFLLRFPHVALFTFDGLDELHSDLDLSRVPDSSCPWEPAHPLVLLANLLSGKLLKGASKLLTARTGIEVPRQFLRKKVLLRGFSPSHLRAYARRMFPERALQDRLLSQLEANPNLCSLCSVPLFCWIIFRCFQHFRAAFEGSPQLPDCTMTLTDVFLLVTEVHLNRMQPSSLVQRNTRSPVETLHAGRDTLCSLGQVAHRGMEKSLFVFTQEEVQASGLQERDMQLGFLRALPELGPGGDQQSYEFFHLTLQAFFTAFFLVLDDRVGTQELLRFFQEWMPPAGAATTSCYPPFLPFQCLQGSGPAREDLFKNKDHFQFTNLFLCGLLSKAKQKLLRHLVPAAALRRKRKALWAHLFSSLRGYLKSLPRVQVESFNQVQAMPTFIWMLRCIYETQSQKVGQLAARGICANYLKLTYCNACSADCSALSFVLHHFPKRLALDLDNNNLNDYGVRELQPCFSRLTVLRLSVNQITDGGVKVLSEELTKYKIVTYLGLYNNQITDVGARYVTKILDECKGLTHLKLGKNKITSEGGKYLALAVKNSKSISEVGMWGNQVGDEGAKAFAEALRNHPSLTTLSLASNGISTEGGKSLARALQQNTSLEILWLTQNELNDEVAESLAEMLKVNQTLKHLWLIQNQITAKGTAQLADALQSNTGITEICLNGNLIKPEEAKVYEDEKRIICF
Method in brief: (§1)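 HEK-Blue hNOD1 or hNOD2 cells preincubated with compound 3 h, then stimulated 20 h with C12-iE-DAP 50 ng/mL (NOD1) or MDP 100 ng/mL (NOD2); SEAP in supernatant quantified. Primary screen at 10 μM, hits repeated in triplicate; IC50 from dose-response, mean ± SD (n = 3), only for compounds reaching ≥50% inhibition at the screening concentration.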

[2] = target: T1, Nucleotide-binding oligomerization domain-containing protein 1 (Homo sapiens); assay: Antagonist activity at human NOD1 expressed in HEK-blue cells assessed as inhibition of C12-iE-DAP-stimulated cell activation at 5 uM preincubated for 3 hrs followed by C12-iE-DAP addition measured after 20 hrs by SEAP reporter gene assay
[3] = target: T2, Nucleotide-binding oligomerization domain-containing protein 2 (Homo sapiens, UniProt Q9HC29); assay: Antagonist activity at human NOD2 expressed in HEK-Blue cells assessed as inhibition of MDP-stimulated cell activation at 10 uM preincubated for 3 hrs followed by MDP addition measured after 20 hrs by SEAP reporter gene assay; method in brief: as §1
[4] = target: T2, Nucleotide-binding oligomerization domain-containing protein 2; assay: Antagonist activity at human NOD2 expressed in HEK-Blue cells assessed as inhibition of MDP-stimulated cell activation at 5 uM preincubated for 3 hrs followed by MDP addition measured after 20 hrs by SEAP reporter gene assay

T2 sequence (Q9HC29 whole entry, the tested form may be a part): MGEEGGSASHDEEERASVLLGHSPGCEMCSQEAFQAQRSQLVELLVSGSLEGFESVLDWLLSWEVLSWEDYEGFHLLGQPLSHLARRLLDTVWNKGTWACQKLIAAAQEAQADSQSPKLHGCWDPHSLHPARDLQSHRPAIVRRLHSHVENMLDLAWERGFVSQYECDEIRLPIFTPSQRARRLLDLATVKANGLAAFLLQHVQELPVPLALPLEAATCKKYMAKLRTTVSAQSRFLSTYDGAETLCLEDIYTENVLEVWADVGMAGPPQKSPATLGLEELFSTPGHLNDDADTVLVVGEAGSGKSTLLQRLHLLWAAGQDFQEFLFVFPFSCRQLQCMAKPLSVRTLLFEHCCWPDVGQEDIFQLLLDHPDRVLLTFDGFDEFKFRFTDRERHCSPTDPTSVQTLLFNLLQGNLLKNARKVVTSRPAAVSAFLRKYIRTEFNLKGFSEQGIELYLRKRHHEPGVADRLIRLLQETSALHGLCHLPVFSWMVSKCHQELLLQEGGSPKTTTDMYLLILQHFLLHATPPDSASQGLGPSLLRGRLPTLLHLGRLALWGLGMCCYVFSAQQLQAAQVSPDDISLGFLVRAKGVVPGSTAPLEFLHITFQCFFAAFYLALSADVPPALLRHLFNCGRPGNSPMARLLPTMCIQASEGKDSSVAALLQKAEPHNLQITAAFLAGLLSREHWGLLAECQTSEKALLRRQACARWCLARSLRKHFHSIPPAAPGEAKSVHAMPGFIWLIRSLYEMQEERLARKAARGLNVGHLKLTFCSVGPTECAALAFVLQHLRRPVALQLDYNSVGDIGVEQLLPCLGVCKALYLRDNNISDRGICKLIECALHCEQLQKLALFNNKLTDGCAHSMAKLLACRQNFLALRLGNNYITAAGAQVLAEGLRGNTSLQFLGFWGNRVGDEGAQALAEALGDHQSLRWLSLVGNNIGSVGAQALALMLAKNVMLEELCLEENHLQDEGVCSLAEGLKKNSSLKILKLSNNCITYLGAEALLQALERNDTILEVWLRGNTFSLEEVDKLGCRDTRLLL

Row | Compound | inhibition [1] | inhibition [2] | inhibition [3] | inhibition [4]
1 | COC(=O)CC[C@H]1NC(=O)c2cc(Oc3cc(N(C)C)c(Cl)c(Cl)c3Cl)c(NC(=O)COCc3ccccc3)cc2NC1=O | 11.1% | 16.2% | 17.4% | 11.1%
2 | CCCCCCCCCCCCCCCCCCNC(=O)CC[C@H]1NC(=O)c2cc(Oc3cccc(N(C)C)c3)c(NC(=O)COCc3ccccc3)cc2NC1=O | 18.5% | 12.7% | – | –
3 | COC(=O)CC[C@H]1NC(=O)c2cc(Oc3cccc(N(C)C)c3Cl)c(NC(=O)COCc3ccccc3)cc2NC1=O | 44.2% | 55.8% | 46% | 44.6%
4 | COC(=O)CC[C@@H]1NC(=O)c2cc(Oc3cccc(N(C)C)c3)c(NC(=O)COCc3ccc(F)cc3Cl)cc2NC1=O | – | 29.3% | – | 10.3%
5 | COC(=O)CC[C@H]1NC(=O)c2cc(Oc3cccc(N(C)C)c3)c(NC(=O)COCc3ccc(Cl)cc3Cl)cc2NC1=O | – | 59.5% | – | 30.9%
6 | COC(=O)CC[C@H]1NC(=O)c2cc(Oc3cccc(N(C)C)c3)c(NC(=O)COCc3ccc(F)cc3Cl)cc2NC1=O | 38.6% | 20.1% | 13.5% | 12.8%
7 | COC(=O)CC[C@H]1NC(=O)c2cc(Oc3ccccc3)c(NC(=O)COCc3ccc(C(F)(F)F)cc3)cc2NC1=O | – | 42.4% | – | 29.8%
8 | CCCNC(=O)CC[C@@H]1NC(=O)c2cc(Oc3cccc(N(C)C)c3)c(NC(=O)COCc3ccccc3)cc2NC1=O | – | 46.1% | – | 34.5%
9 | CN(C)c1cccc(Oc2cc3c(cc2NC(=O)COCc2ccc(C(F)(F)F)cc2)NC(=O)CNC3=O)c1 | – | 38% | – | 31.6%
10 | COC(=O)CC[C@H]1NC(=O)c2cc(Oc3cccc(N(C)C)c3)c(NC(=O)COCc3ccc(Cl)c(Cl)c3)cc2NC1=O | – | 36% | – | 45.5%
11 | COC(=O)CC[C@H]1NC(=O)c2cc(Oc3cccc(N(C)C)c3)c(NC(=O)CCCc3ccccc3)cc2NC1=O | – | 22.2% | – | 18%
12 | C=CCOCC(=O)Nc1cc2c(cc1Oc1cccc(N(C)C)c1)C(=O)N[C@H](CCC(=O)OC)C(=O)N2 | – | 43.3% | – | 38.5%
13 | COC(=O)CC[C@H]1NC(=O)c2cc(Oc3cccc(N(C)C)c3)c(NC(=O)COCc3ccccc3Cl)cc2NC1=O | – | -5.97% | 23.8% | 20.9%
14 | COC(=O)CC[C@H]1NC(=O)c2cc(Oc3cccc(N(C)C)c3)c(NC(=O)COCc3ccsc3)cc2NC1=O | – | 48.1% | – | 38.6%
15 | CN(C)c1cccc(Oc2cc3c(cc2NC(=O)COCc2ccccc2)NC(=O)[C@@H](CCC(=O)N2CCNCC2)NC3=O)c1 | – | 33.4% | – | 42.2%
16 | COC(=O)CC[C@H]1NC(=O)c2cc(Oc3cccc(N(C)C)c3)c(NC(=O)COCc3ccoc3)cc2NC1=O | – | 34.9% | – | 24.8%
17 | CCCCCCCCCN1C(=O)[C@@H](CCC(=O)OC)N(C)C(=O)c2ccc(Cl)cc21 | 31.3% | – | 34.1% | –
18 | O=C(CC[C@H]1NC(=O)c2cc(N3CCOCC3)c(NC(=O)C3CC3)cc2NC1=O)NC1CCCc2ccccc21 (stereo not given in full) | 22.6% | – | 27.1% | –
19 | COC(=O)CC[C@H]1NC(=O)c2cc(Oc3cccc4ccccc34)c(NC(=O)/C=C\c3ccc(F)cc3Cl)cc2NC1=O | 37.9% | – | 34.2% | –
20 | CN1CCN(C(=O)CC[C@H]2NC(=O)c3cc(Oc4cccc(N(C)C)c4)c(NC(=O)COCc4ccccc4)cc3NC2=O)CC1 | – | 21.7% | – | 38.8%
21 | CCCCCCCCCCN1C(=O)C(CCC(=O)OC)NC(=O)c2cc(Cl)ccc21 (stereo not given) | 2.54% | – | -2.7% | –
22 | COC(=O)CC[C@H]1NC(=O)c2cc(N3CCOCC3)c(NC(=O)Cc3ccccc3)cc2NC1=O | 13% | – | 50.9% | –
23 | COC(=O)CC[C@H]1NC(=O)c2cc(Oc3cccc4ccccc34)c(NC(=O)C3CC3)cc2NC1=O | 6.34% | – | -0.3% | –
24 | O=C(O)CC[C@H]1NC(=O)c2cc(Oc3cccc4ccccc34)c(NC(=O)/C=C\c3ccc(F)cc3Cl)cc2NC1=O | 3.86% | – | 7.76% | –
